What all share (test): PAD isozyme probe labeling blockade – biochemical, fluorescence, gel-based ABPP, HTS hits, orthogonal assay for PAD4 inhibitor project, late-stage follow-up (AID 588487)
Assay [1] concerns the target Protein-arginine deiminase type-1 (Homo sapiens) (UniProt Q9ULC6). The following applies: recombinant PAD1-4, gel-based ABPP, RFA probe fluorescence; PAD1; at 10 µM; active compounds read high. The procedure, abridged: (§1)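 System – recombinant PAD1, PAD2, PAD3 or PAD4 · Input – PAD enzyme 10 µM · Probe or stimulus – RFA fluorescent probe at 1 µM · Dosing – single compound dose of 10 µM, DMSO vehicle · Times – 15 min compound pre-incubation plus 30 min probe step, 37 °C · Signal – SDS-PAGE gel fluorescence, band integrated optical density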

Assay [2] has as its target Protein-arginine deiminase type-2 (Homo sapiens) (UniProt Q9Y2J8). The following applies: recombinant PAD1-4, gel-based ABPP, RFA probe fluorescence; PAD2; at 10 µM; active compounds read high. The procedure, abridged: as §1
For assay [3], the target named is Protein-arginine deiminase type-3 (Homo sapiens) (UniProt Q9ULW8). The conditions noted are these: recombinant PAD1-4, gel-based ABPP, RFA probe fluorescence; PAD3; at 10 µM; active compounds read high. The method in brief:
as §1

Assay [4] has as its target Protein-arginine deiminase type-4 (Homo sapiens) (UniProt Q9UM07). The following applies: recombinant PAD1-4, gel-based ABPP, RFA probe fluorescence; PAD4; at 10 µM; active compounds read high. The method in brief:
as §1

Structures are written as SMILES. Activity calls are given as the source filed them.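 Rule for the calls: active = inhibition of at least 50% against any of four protein arginine deiminase enzymes; inactive = the rest.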

Chain of Protein-arginine deiminase type-3 (Homo sapiens) (Q9ULW8 whole entry, looked up): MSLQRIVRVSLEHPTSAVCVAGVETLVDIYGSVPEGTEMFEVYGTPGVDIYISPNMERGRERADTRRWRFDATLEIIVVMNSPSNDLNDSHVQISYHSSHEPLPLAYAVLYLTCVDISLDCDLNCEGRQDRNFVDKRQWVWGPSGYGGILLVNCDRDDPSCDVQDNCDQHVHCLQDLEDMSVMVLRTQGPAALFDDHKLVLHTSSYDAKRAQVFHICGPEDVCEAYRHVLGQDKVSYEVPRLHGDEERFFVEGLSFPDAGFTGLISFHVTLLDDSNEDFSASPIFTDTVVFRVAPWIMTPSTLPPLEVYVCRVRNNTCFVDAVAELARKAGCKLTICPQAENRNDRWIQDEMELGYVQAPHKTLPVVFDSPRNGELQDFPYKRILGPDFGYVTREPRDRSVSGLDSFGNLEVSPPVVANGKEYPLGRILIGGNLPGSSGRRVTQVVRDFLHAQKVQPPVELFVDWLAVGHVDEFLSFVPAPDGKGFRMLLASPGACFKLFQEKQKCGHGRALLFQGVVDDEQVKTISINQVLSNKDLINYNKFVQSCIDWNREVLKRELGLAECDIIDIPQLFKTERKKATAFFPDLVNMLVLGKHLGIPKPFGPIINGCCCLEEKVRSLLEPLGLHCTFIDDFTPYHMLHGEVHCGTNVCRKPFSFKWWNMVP
Chain of Protein-arginine deiminase type-1 (Homo sapiens) (Q9ULC6 whole entry, looked up): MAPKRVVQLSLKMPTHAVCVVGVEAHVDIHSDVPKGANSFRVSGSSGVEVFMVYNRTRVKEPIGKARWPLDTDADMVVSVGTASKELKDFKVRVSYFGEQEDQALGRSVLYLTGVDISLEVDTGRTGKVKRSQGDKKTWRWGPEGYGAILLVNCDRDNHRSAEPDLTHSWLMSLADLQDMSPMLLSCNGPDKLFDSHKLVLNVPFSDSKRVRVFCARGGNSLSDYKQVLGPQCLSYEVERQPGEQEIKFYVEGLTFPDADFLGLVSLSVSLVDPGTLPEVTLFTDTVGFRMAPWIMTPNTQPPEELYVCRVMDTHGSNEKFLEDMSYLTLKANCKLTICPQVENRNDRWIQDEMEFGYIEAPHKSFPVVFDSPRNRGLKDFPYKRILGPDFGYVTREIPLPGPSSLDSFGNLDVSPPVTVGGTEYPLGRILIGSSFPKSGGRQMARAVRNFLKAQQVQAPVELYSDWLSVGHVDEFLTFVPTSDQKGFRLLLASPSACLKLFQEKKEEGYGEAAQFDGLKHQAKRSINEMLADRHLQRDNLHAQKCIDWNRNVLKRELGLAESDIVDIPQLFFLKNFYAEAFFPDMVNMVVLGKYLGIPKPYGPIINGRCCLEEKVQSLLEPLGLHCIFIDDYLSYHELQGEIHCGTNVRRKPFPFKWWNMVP
Chain of Protein-arginine deiminase type-2 (Homo sapiens) (Q9Y2J8 whole entry, looked up): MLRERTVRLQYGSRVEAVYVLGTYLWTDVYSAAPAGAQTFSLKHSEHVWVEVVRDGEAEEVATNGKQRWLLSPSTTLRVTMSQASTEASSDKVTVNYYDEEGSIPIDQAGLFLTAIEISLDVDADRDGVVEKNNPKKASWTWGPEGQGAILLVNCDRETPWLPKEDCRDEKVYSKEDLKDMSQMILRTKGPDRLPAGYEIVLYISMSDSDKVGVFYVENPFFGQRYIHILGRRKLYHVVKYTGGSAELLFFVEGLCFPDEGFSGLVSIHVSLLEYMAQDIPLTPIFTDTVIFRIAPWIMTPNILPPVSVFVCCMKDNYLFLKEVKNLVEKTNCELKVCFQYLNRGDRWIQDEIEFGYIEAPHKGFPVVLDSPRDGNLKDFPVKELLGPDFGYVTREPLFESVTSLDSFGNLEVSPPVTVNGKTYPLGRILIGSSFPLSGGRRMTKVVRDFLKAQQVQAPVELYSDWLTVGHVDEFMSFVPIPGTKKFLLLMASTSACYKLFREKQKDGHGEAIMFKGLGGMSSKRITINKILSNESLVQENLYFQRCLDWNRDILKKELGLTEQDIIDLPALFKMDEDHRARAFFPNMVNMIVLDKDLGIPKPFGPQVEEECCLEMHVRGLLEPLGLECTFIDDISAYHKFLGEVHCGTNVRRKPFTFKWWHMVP
Chain of Protein-arginine deiminase type-4 (Homo sapiens) (Q9UM07 whole entry, looked up): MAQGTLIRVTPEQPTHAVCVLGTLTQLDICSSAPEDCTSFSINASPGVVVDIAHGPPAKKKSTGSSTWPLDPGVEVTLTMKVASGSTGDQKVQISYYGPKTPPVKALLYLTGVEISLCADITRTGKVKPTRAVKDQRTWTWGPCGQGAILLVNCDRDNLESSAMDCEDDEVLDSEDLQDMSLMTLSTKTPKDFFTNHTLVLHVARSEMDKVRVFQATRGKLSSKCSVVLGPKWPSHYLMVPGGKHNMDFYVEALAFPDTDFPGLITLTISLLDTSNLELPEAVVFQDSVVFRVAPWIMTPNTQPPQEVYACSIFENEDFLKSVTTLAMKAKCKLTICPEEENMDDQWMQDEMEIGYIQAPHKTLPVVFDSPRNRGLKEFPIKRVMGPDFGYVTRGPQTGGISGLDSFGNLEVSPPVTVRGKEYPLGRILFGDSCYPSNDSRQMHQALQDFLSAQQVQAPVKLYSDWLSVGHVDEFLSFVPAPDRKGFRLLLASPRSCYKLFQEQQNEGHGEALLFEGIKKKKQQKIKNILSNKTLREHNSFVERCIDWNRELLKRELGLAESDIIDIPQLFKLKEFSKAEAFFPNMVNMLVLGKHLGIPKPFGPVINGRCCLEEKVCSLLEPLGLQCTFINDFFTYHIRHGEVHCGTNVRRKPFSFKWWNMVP

For `COc1ccc(/C=N/Nc2nncn2N)cc1Br`, the inhibition (commonly the change of the read-out against control, counted positive when it falls) in assay [1] was 30% (inactive); in assay [2], 44% (inactive); in assay [3], -24% (inactive); in assay [4], 55%.

Regarding `Cn1c(N)c(C(=O)COC(=O)COc2ccc(Br)cc2)c(=O)n(C)c1=O`, the inhibition in assay [1] is 16% (inactive); in assay [2] it was 51%; in assay [3], 19% (inactive); in assay [4], 20% (inactive).

Take `COc1ccc(C2C(C#N)=C(N)N(N(C)C)C3=C2C(=O)CCC3)cc1` (centres undefined): the inhibition was 13% (inactive) in assay [1], 21% (inactive) in assay [2], 49% (inactive) in assay [3] and 55% in assay [4].

`Cc1nn(-c2ccccc2)c(C)c1NC(=O)COc1ccc(Cl)cc1Cl`: the inhibition in assay [1] was 2% (inactive); in assay [2], 29% (inactive); in assay [3], 57%; in assay [4], 12% (inactive).

`O=C(CN1CCCCCC1)Nc1ccc(Br)cc1Br`: the inhibition in assay [1] is 41% (inactive); in assay [2] it was -16% (inactive); in assay [3], 31% (inactive); in assay [4] it was -53% (inactive).

For the molecule `CCOc1ccccc1C(=O)NCC(=O)NCCCc1ccccc1`, the inhibition is -8% (inactive) in assay [1], 26% (inactive) in assay [2], 11% (inactive) in assay [3] and 31% (inactive) in assay [4].

With `Cc1cc(N(C)NC(=S)Nc2ccccc2)nc(C)n1`, the inhibition in assay [1] is 32% (inactive); in assay [2] it was 58%; in assay [3], 38% (inactive); in assay [4] it was 5% (inactive).

With `CS(=O)(=O)c1ccc(N)c(SSc2cc(S(C)(=O)=O)ccc2N)c1`, the inhibition in assay [1] is 27% (inactive); in assay [2] it was 14% (inactive); in assay [3] it was 35% (inactive); in assay [4], -7% (inactive).

In the case of `Cc1nn(-c2cccc(Cl)c2)c2c1C(c1cccnc1)C(C#N)=C(N)O2` (centres undefined), the inhibition in assay [1] was 74%; in assay [2], 28% (inactive); in assay [3] it was -34% (inactive); in assay [4] it was 53%.

With `COc1cccc(/C=C2/CN(C)CC3=C2OC(N)=C(C#N)C3c2cccc(OC)c2)c1` (centres undefined), the inhibition was -47% (inactive) in assay [1], 92% in assay [2], 48% (inactive) in assay [3] and -5% (inactive) in assay [4].

Take `O=c1cc(-c2cccc([N+](=O)[O-])c2)[nH][nH]1`: the inhibition was 24% (inactive) in assay [1], 18% (inactive) in assay [2], 5% (inactive) in assay [3] and 29% (inactive) in assay [4].

For the molecule `Cc1nonc1OC(C)CNc1ccc([N+](=O)[O-])cc1` (centres undefined), the inhibition is 46% (inactive) in assay [1], 38% (inactive) in assay [2], 38% (inactive) in assay [3] and 22% (inactive) in assay [4].

Consider `Cc1ccc(C2=NN=C(NC(=O)CSc3nncn3C)SC2)cc1`, for which the inhibition was 16% (inactive) in assay [1], 1% (inactive) in assay [2], 32% (inactive) in assay [3] and 26% (inactive) in assay [4].

Take `COCc1cc(C)nc(SCC(=O)Nc2ccc3c(c2)n(C)c(=O)n3C)c1C#N`: the inhibition is 15% (inactive) in assay [1], 31% (inactive) in assay [2], -43% (inactive) in assay [3] and 38% (inactive) in assay [4].

Regarding `O=C(NC1CCCCC1)C(c1cccs1)N(CCCN1CCOCC1)C(=O)c1ccc(-c2ccccc2)[nH]1` (centres undefined), the inhibition in assay [1] is -42% (inactive); in assay [2], -27% (inactive); in assay [3] it was 15% (inactive); in assay [4] it was 59%.

Regarding `Cc1c(C(=O)N2CCCCC2)c(S(=O)(=O)N2CCN(c3ccc(Cl)cc3)CC2)c(C)n1C`, the inhibition in assay [1] was -25% (inactive); in assay [2], 6% (inactive); in assay [3] it was 26% (inactive); in assay [4] it was 67%.

With `CCN(Cc1ccc2c(c1)OCCO2)C(=O)CSc1nc(C)nc2sc(C)c(C)c12`, the inhibition in assay [1] was 43% (inactive); in assay [2], 24% (inactive); in assay [3] it was 24% (inactive); in assay [4], -38% (inactive).

With `CCOC(=O)N1CCC(c2cc(=O)n(-c3ccccc3)[nH]2)CC1`, the inhibition in assay [1] is 43% (inactive); in assay [2], 14% (inactive); in assay [3] it was 32% (inactive); in assay [4] it was 30% (inactive).

`N#CCCn1[nH]c(-c2ccccc2)cc1=O`: the inhibition is 47% (inactive) in assay [1], 29% (inactive) in assay [2], 3% (inactive) in assay [3] and 32% (inactive) in assay [4].

For `Cc1ccc(C2CC(=O)Oc3cc(O)ccc32)cc1` (centres undefined), the inhibition is 40% (inactive) in assay [1], -2% (inactive) in assay [2], 43% (inactive) in assay [3] and -30% (inactive) in assay [4].

As for `CC(=O)C1=C(c2ccccc2)N(C(C)=O)n2c(C)nnc2S1`, the inhibition in assay [1] is 42% (inactive); in assay [2] it was 25% (inactive); in assay [3] it was 32% (inactive); in assay [4], 9% (inactive).

As to `O=C(NCC1CCCO1)c1cc2c([nH]c3ccccc32)c(-c2ccc(F)cc2)n1` (centres undefined), the inhibition in assay [1] is 36% (inactive); in assay [2], 13% (inactive); in assay [3], -27% (inactive); in assay [4] it was 78%.

With `CCN(CC)S(=O)(=O)c1ccc(N=NC2=C(O)CCCC2=O)cc1`, the inhibition in assay [1] was -20% (inactive); in assay [2], 63%; in assay [3] it was 6% (inactive); in assay [4], 93%.

`CCN(CC)c1cccc(OC2=NS(=O)(=O)c3ccccc32)c1`: the inhibition in assay [1] is 60%; in assay [2] it was 50%; in assay [3] it was 32% (inactive); in assay [4] it was 17% (inactive).

Consider `CC(NC(=O)Nc1ccc(O)cc1)(C(F)(F)F)C(F)(F)F`, for which the inhibition in assay [1] is 29% (inactive); in assay [2], 31% (inactive); in assay [3] it was -29% (inactive); in assay [4], 60%.

Consider `O=C(O)c1[nH]c2ccccc2c1-c1ccccc1`, for which the inhibition in assay [1] was 17% (inactive); in assay [2], 14% (inactive); in assay [3], 10% (inactive); in assay [4], 40% (inactive).

`COc1cc(NC2c3ccccc3C(=O)N2Cc2ccccc2Cl)cc(OC)c1` (centres undefined): the inhibition in assay [1] is 38% (inactive); in assay [2] it was 17% (inactive); in assay [3] it was -3% (inactive); in assay [4], 18% (inactive).

For `COc1ccc(/C=C2/C(=O)N(c3ccccc3)N=C2C)cc1`, the inhibition in assay [1] is 20% (inactive); in assay [2] it was 47% (inactive); in assay [3], 35% (inactive); in assay [4], 35% (inactive).

As to `COc1ccc(CCNC(=O)COC(=O)c2ccc(C)s2)cc1`, the inhibition in assay [1] was -2% (inactive); in assay [2] it was 40% (inactive); in assay [3], -38% (inactive); in assay [4], 72%.

With `O=C(O)c1ccc(S(=O)(=O)c2ccc3c(c2)C(=O)N(c2ccc(O)cc2)C3=O)cc1`, the inhibition is 18% (inactive) in assay [1], 32% (inactive) in assay [2], 34% (inactive) in assay [3] and -3% (inactive) in assay [4].

Turning to `COc1cccc(NC(=O)CN(C)C(=O)C23CC4CC(CC(Cl)(C4)C2)C3)c1`, the inhibition is 13% (inactive) in assay [1], 17% (inactive) in assay [2], 13% (inactive) in assay [3] and 60% in assay [4].

For `COc1ccc(-c2cc(=O)n(CCC#N)[nH]2)cc1`, the inhibition in assay [1] was 17% (inactive); in assay [2], 17% (inactive); in assay [3], 35% (inactive); in assay [4], 32% (inactive).

Take `CCNC(=S)NNC(=O)c1csc(C)c1`: the inhibition in assay [1] is 2% (inactive); in assay [2], -19% (inactive); in assay [3], 14% (inactive); in assay [4], 25% (inactive).

For `O=c1cc(-c2ccc(F)cc2)[nH][nH]1`, the inhibition in assay [1] was 33% (inactive); in assay [2] it was 28% (inactive); in assay [3] it was 1% (inactive); in assay [4] it was 37% (inactive).

In the case of `COC(=O)c1cc(C)nc(Sc2ccccc2N)n1`, the inhibition is 23% (inactive) in assay [1], 8% (inactive) in assay [2], 60% in assay [3] and -61% (inactive) in assay [4].

In the case of `N#CCCN(C(=O)Cn1nc(C(=O)O)c2ccccc2c1=O)c1ccccc1`, the inhibition was 53% in assay [1], 21% (inactive) in assay [2], 29% (inactive) in assay [3] and -23% (inactive) in assay [4].

Values taken from PubChem BioAssay AID588487 (The Scripps Research Institute Molecular Screening Center, 2011).
